Results on 27 compounds are retold here after ChEMBL document CHEMBL1125387, “Synthesis and biological action of the aminotetrahydroisoquinocarbazoles and related compounds: a new class of compounds with antiarrhythmic activity” (1992).

In general, ED50 refers to the dose that gives a 50% effect, or the effect in half of the subjects.

For the first test, the system named is Mus musculus. As to the kind of experiment: Antiarrhythmic activity in chloroform induced ventricular arrhythmia in mice, 15 min before exposure to chloroform intraperitoneal administration. The test is classed as functional, Heart.
Conditions: not given
The method in brief: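 Female ICR mice (20-25 g) dosed ip; 15 min later placed 2 min in 2-L glass chamber saturated with chloroform vapor (150 mL chloroform warmed at 33 °C). Chest opened, ventricular ECG recorded 1 min via silver electrodes. Dose judged effective if ventricular rate <400 bpm just after thoracotomy; 3-10 mice per dose level; ED50 for protection from ventricular tachycardia calculated.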
In turn, `Cl.N[C@@H]1Cc2c3n(c4cccc(O)c24)C(=O)C[C@H]2CCC[C@@H]1[C@@H]32` (stereo in doubt; (+)-10) had an ED50 of 5 mg/kg.

The same test, now with this note: Mus musculus, Heart, ip; read-out: ED50.
As to `C[C@@]12CCC[C@H]3[C@H](N)Cc4c(n(c5cc(O)c(O)cc45)C(=O)C1)[C@H]32.Cl`, the ED50 was 34 mg/kg. As to `CCC[C@@]12CCC[C@H]3[C@H](N)Cc4c(n(c5cc(O)c(O)cc45)C(=O)C1)[C@H]32.Cl`, the ED50 is 20 mg/kg. Same read-out and setting: for `N[C@@H]1Cc2c3n(c4ccc(O)cc24)C(=O)C[C@@]2(Cc4ccccc4)CCC[C@@H]1[C@@H]32` the value was over 40 mg/kg. On the same count and under the same terms, for `CCC[C@@]12CCC[C@H]3[C@H](N)Cc4c(n(c5cccc(O)c45)C(=O)C1)[C@H]32.Cl` the value was 20 mg/kg; for `Cl.N[C@@H]1Cc2c3n(c4cccc(O)c24)C(=O)C[C@H]2CCC[C@@H]1[C@@H]32` (stereo in doubt; 10), 10 mg/kg. The same measure, in the same setting: as for `CC[C@@]12CCC[C@H]3[C@H](N)Cc4c(n(c5cc(O)c(O)cc45)C(=O)C1)[C@H]32.Cl`, the figure is 7 mg/kg; as for `CC(C)N(CCC(C(N)=O)(c1ccccc1)c1ccccn1)C(C)C` (configuration not stated) [DISOPYRAMIDE], 11.8 mg/kg; as for `CC[C@]12CCC[C@@H]3[C@H]1c1c(c4cc(O)ccc4n1C(=O)C2)C[C@H]3C(=O)NCCN1CCCC1`, over 40 mg/kg. In the case of `CC[C@]12CCC[C@@H]3[C@H]1c1c(c4c(O)cccc4n1C(=O)C2)C[C@H]3C(=O)NN`, the 50% effective dose (ED50) is over 40 mg/kg. `CC[C@]12CCC[C@@H]3[C@H]1c1c(c4cc(O)ccc4n1C(=O)C2)C[C@H]3C(=O)OCCN1CCN(C)CC1`: the ED50 came to 34 mg/kg. The same measure, in the same setting: as for `N[C@@H]1Cc2c3n(c4ccc(O)cc24)C(=O)C[C@@]2(CCc4ccccc4)CCC[C@@H]1[C@@H]32`, the figure is over 40 mg/kg; as for `Cl.N[C@@H]1Cc2c3n(c4cc(O)c(O)cc24)C(=O)C[C@H]2CCC[C@@H]1[C@@H]32`, over 40 mg/kg. Consider `CC(C)[C@@]12CCC[C@H]3[C@H](N)Cc4c(n(c5ccc(O)cc45)C(=O)C1)[C@H]32`, for which the ED50 worked out at 8.4 mg/kg. Same read-out and setting: as for `N[C@@H]1Cc2c3n(c4ccccc24)C(=O)CC[C@H]3C1.O=C(O)/C=C/C(=O)O`, the figure is over 40 mg/kg. Still for that read-out and setting: as for `CC[C@@]12CCC[C@H]3[C@H](N)Cc4c(n(c5cc(OC)c(OC)cc45)C(=O)C1)[C@H]32.Cl`, the figure is 34 mg/kg; as for `N[C@@H]1Cc2c3n(c4cccc(O)c24)C(=O)C[C@@]2(CCc4ccccc4)CCC[C@@H]1[C@@H]32`, over 40 mg/kg. Consider `CC[C@@]12CCC[C@H]3[C@H](N)Cc4c(n(c5cccc(O)c45)C(=O)C1)[C@H]32.Cl`, for which the ED50 turned out to be 6 mg/kg.

Turning to `Cl.NCCc1cn(C(=O)CC2CCCCC2)c2ccccc12`, the ED50 amounted to 48 mg/kg. Still for that read-out and setting: as for `CC[C@@]12CCC[C@H]3CCc4c(n(c5ccccc45)C(=O)C1)[C@H]32`, the figure is over 40 mg/kg; as for `N[C@@H]1Cc2c3n(c4ccc(O)cc24)C(=O)C[C@H]2CCC[C@@H]1[C@@H]32`, over 40 mg/kg. Same read-out and setting: as for `C[C@@]12CCC[C@H]3[C@H](N)Cc4c(n(c5cccc(O)c45)C(=O)C1)[C@H]32.Cl`, the figure is 8 mg/kg; as for `CCCC[C@@]12CCC[C@H]3[C@H](N)Cc4c(n(c5ccc(O)cc45)C(=O)C1)[C@H]32`, 12 mg/kg; as for `C[C@@]12CCC[C@H]3[C@H](N)Cc4c(n(c5ccc(O)cc45)C(=O)C1)[C@H]32`, over 40 mg/kg.

In the case of `N[C@@H]1Cc2c3n(c4ccccc24)C(=O)C[C@H]2CC[C@@H]1[C@@H]32.O=C(O)/C=C/C(=O)O`, the ED50 stood at 40 mg/kg.

Turning to `N[C@@H]1Cc2c3n(c4ccccc24)C(=O)C[C@H]2CCC[C@@H]1[C@@H]32.O=C(O)/C=C/C(=O)O`, the ED50 came out at 32 mg/kg. The same measure, in the same setting: for `N[C@@H]1Cc2c3n(c4ccccc24)C(=O)C[C@H]2CCCC[C@@H]1[C@@H]32.O=C(O)/C=C/C(=O)O` the value was 80 mg/kg.
